Tests used:
[1] = tested on: Mus musculus; test: Weight change in g when a dose of 1.25 mg/kg administered intraperitoneally to mice; assay type: functional; conditions: route intraperitoneal
Outline: (§1)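 Hybrid BDF1 mice were inoculated ip at D0 with 0.5 mL of B16 melanoma homogenate (1 g tumor in 10 mL physiological serum). Drug was given ip daily on days 1-9, with cis-platinum 0.5 mg/kg as positive control on the same schedule.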

[2] = tested on: Mus musculus; test: Median survival day of P388 leukemia model when a dose of 40 mg/kg administered intraperitoneally to mice; assay type: functional; conditions: route intraperitoneal
Outline: (§2)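 P388 leukaemia in CDF1 hybrid mice, 10 per group. At D0, 10^6 viable cells were inoculated ip, followed by a single ip dose of drug in distilled water on D1. Weight change, median survival day, T/C (treated/control median survival × 100) and survivors at D30 were recorded. Controls were 20 mice.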

[3] = tested on: Mus musculus; test: Median survival day of P388 leukemia model when a dose of 5 mg/kg administered intraperitoneally; assay type: functional; conditions: route intraperitoneal; outline: as §2
[4] = tested on: Mus musculus; test: Median survival day in B16 melanoma infected mice when a dose of 5 mg/kg administered intraperitoneally; assay type: functional; conditions: route intraperitoneal
Outline: (§3)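 B16 melanoma in hybrid BD F1 mice. At D0 each mouse was inoculated ip with 0.5 mL of homogenate made from 1 g of tumour in 10 mL of physiological serum. Compounds were given ip daily at the stated doses for 9 days (D1-9), with cis-platinum 0.5 mg/kg under the same schedule as positive control.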

[5] = tested on: Mus musculus; test: Weight change in g when a dose of 10 mg/kg administered intraperitoneally to B16 melanoma infected mice; assay type: functional; conditions: route intraperitoneal; outline: as §1
[6] = tested on: Mus musculus; test: Antitumor activity against B16 melanoma infected mice at a dose of 10 mg/kg administered intraperitoneally; assay type: functional; conditions: route intraperitoneal
Outline: (§4)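 Hybrid BD F1 mice were inoculated ip at D0 with 0.5 mL of B16 melanoma homogenate (1 g tumor in 10 mL physiological serum). Drugs were given ip daily D1-9. Cisplatin 0.5 mg/kg was the positive control under the same schedule.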

[7] = tested on: Mus musculus; test: Antitumor activity against P388 cells at a dose of 10 mg/kg administered intraperitoneally to P388 leukemia model; assay type: functional; conditions: route intraperitoneal
Outline: (§5)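 Mice were inoculated ip with 10^6 P388 leukemia cells at D0, then given a single ip drug dose on D1. Weight change was recorded. T/C % = median survival day of treated / controls × 100; survivors counted at D30; 10 mice per dose group, 20 controls.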

[8] = tested on: Mus musculus; test: Survivors at day 30 when a dose of 40 mg/kg to P388 leukemia mice model; 0/10; assay type: functional
[9] = tested on: Mus musculus; test: Antitumor activity against P388 leukemia in mice at a dose of 10 mg/kg administered intraperitoneally for 5 days; assay type: functional; conditions: route intraperitoneal
Outline: (§6)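 CDF1 hybrid male or female mice, 10 per group, were inoculated ip with 10^6 viable P388 cells on day 0. Drugs in distilled water were given ip (0.1 mL/10 g body weight) daily D1-5. Vehicle, 5-fluorouracil and BD 84 were given the same way. T/C = median survival day of treated / controls × 100; T/C > 128% was significant; cures counted at D60.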

[10] = tested on: Mus musculus; test: Median survival day of P388 leukemia model when a dose of 10 mg/kg administered intraperitoneally; assay type: functional; conditions: route intraperitoneal; outline: as §2
[11] = tested on: Mus musculus; test: Survivors at day 60 when a dose of 5 mg/kg to B16 melanoma infected mice; 0/10; assay type: functional
[12] = tested on: L1210; test: Ability to reduce the cell count to 50% in L1210 culture cells; assay type: functional; conditions: Mus musculus, read-out: ID50 (the source's name)
Outline: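 L1210 cells in exponential growth in RPMI 1640 with 2 mM glutamine, penicillin/streptomycin and 10% FCS, 37 °C, 5% CO2. Drugs dissolved in distilled water were added to cells at 0.8 × 10^5 cells/mL for 48 h, then cells were counted. ID50 is the concentration halving cell proliferation versus controls, from regression of dose-response data; mean of two independent experiments.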

[13] = tested on: Mus musculus; test: Antitumor activity against P388 leukemia in mice at a dose of 2.5 mg/kg administered intraperitoneally for 5 days; assay type: functional; conditions: route intraperitoneal; outline: as §6
[14] = tested on: Mus musculus; test: Survivors at day 30 when a dose of 10 mg/kg to P388 leukemia mice model; 0/10; assay type: functional; outline: as §2
[15] = tested on: Mus musculus; test: Weight change in g when a dose of 40 mg/kg administered intraperitoneally to P388 leukemia mice model; assay type: functional; conditions: route intraperitoneal
Outline: (§7)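 P388 model with a single ip dose. Mice (10 per group) were inoculated ip at D0 with 10^6 P388 cells and given one ip drug dose at D1. Body-weight change (g), median survival day, T/C and survivors at D30 were recorded.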

[16] = tested on: Mus musculus; test: Antitumor activity against P388 leukemia in mice at a dose of 20 mg/kg administered intraperitoneally; assay type: functional, organism-based; parameters: dose 20 mg/kg; outline: as §6
[17] = tested on: Mus musculus; test: Weight change in g when a dose of 2.5 mg/kg administered intraperitoneally to B16 melanoma infected mice; assay type: functional; conditions: route intraperitoneal; outline: as §1
[18] = tested on: Mus musculus; test: Weight change in g when a dose of 10 mg/kg administered intraperitoneally to P388 leukemia mice model; assay type: functional; conditions: route intraperitoneal; outline: as §7
[19] = tested on: Mus musculus; test: Median survival day in B16 melanoma infected mice when a dose of 10 mg/kg administered intraperitoneally; assay type: functional; conditions: route intraperitoneal; outline: as §3
[20] = tested on: Mus musculus; test: Median survival day in B16 melanoma infected mice when a dose of 2.5 mg/kg administered intraperitoneally; assay type: functional; conditions: route intraperitoneal; outline: as §3
[21] = tested on: Mus musculus; test: Antitumor activity against P388 leukemia in intraperitoneally for 5 days; assay type: functional; outline: as §6
[22] = tested on: Calf thymus DNA; test: Apparent DNA affinity constant; assay type: nucleic-acid assay; conditions: Bos taurus
Outline: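 Apparent DNA affinity constant was measured by competition with ethidium bromide. Buffer was 20 mM Na2HPO4/NaH2PO4, 0.1 M NaCl, 1 mM EDTA, pH 7.4, with calf thymus DNA at 10 μg/mL. Values are given in 10^6 M⁻¹.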

[23] = tested on: Mus musculus; test: Survivors at day 60 when a dose of 10 mg/kg to B16 melanoma infected mice; 0/10; assay type: functional
[24] = tested on: Mus musculus; test: Antitumor activity against B16 melanoma infected intraperitoneally; assay type: functional; outline: as §4
[25] = tested on: Mus musculus; test: Antitumor activity against P388 leukemia in mice at a dose of 0.625 mg/kg administered intraperitoneally for 5 days; assay type: functional; conditions: route intraperitoneal; outline: as §6
[26] = tested on: Mus musculus; test: Antitumor activity against B16 melanoma infected mice at a dose of 2.5 mg/kg administered intraperitoneally; assay type: functional; conditions: route intraperitoneal; outline: as §4
[27] = tested on: Mus musculus; test: Antitumor activity against B16 melanoma infected mice at a dose of 1.25 mg/kg administered intraperitoneally; assay type: functional; conditions: route intraperitoneal; outline: as §4
[28] = tested on: Mus musculus; test: Survivors at day 30 when a dose of 5 mg/kg to P388 leukemia mice model; 0/10; assay type: functional
[29] = tested on: Mus musculus; test: Weight change in g when a dose of 20 mg/kg administered intraperitoneally to P388 leukemia mice model; assay type: functional; conditions: route intraperitoneal; outline: as §7
[30] = tested on: Mus musculus; test: Median survival day in B16 melanoma infected mice when a dose of 1.25 mg/kg administered intraperitoneally; assay type: functional; conditions: route intraperitoneal; outline: as §3
[31] = tested on: Mus musculus; test: Survivors at day 30 when a dose of 20 mg/kg to P388 leukemia mice model; 0/10; assay type: functional; outline: as §2
[32] = tested on: Mus musculus; test: Antitumor activity against P388 cells at a dose of 5 mg/kg administered intraperitoneally to P388 leukemia model; assay type: functional; conditions: route intraperitoneal; outline: as §5
[33] = tested on: Mus musculus; test: Weight change in g when a dose of 5 mg/kg administered intraperitoneally to P388 leukemia mice model; assay type: functional; conditions: route intraperitoneal; outline: as §7
[34] = tested on: Mus musculus; test: Weight change in g when a dose of 5 mg/kg administered intraperitoneally to B16 melanoma infected mice; assay type: functional; conditions: route intraperitoneal; outline: as §1
[35] = tested on: Mus musculus; test: Antitumor activity against P388 leukemia in mice at a dose of 1.25 mg/kg administered intraperitoneally for 5 days; assay type: functional; conditions: route intraperitoneal; outline: as §6
[36] = tested on: Mus musculus; test: Antitumor activity against P388 cells at a dose of 20 mg/kg administered intraperitoneally to P388 leukemia model; assay type: functional; conditions: route intraperitoneal; outline: as §5
[37] = tested on: Mus musculus; test: Median survival day of P388 leukemia model when a dose of 20 mg/kg administered intraperitoneally; assay type: functional; conditions: route intraperitoneal; outline: as §2
[38] = tested on: Mus musculus; test: Survivors at day 60 when a dose of 2.5 mg/kg to B16 melanoma infected mice; 0/10; assay type: functional
[39] = tested on: Mus musculus; test: Survivors at day 60 when a dose of 1.25 mg/kg to B16 melanoma infected mice; 0/10; assay type: functional
[40] = tested on: Mus musculus; test: Antitumor activity against P388 cells at a dose of 40 mg/kg administered intraperitoneally to P388 leukemia model; assay type: functional; conditions: route intraperitoneal; outline: as §5
[41] = tested on: Mus musculus; test: Antitumor activity against P388 leukemia in mice at a dose of 50 mg/kg administered intraperitoneally for 5 days; Non toxic at this dose; assay type: functional; conditions: route intraperitoneal
Outline: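 CDF1 hybrid male or female mice, 10 per group, were inoculated ip on day 0 with 10^6 viable P388 leukemia cells. Drug in distilled water was given ip (0.1 mL/10 g body weight) daily on days 1-5, with vehicle, 5-fluorouracil and BD 84 controls given the same way. T/C = median survival of treated/controls × 100; T/C > 128% counted as significant.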

Cc1c[nH]c(NCCCN(C)C)c2c3cc(O)ccc3nc1-2 was tested, and the Weight change [1] was 2.8 g, the Median survival day [2] was 15.3 and the Median survival day [3] was 15.3. The Median survival day [4] was 44, the Weight change [5] was 0.5 g and the T/C [6] was 42%. For the same molecule, the T/C [7] was 139%, the Survivors [8] was 0 and the T/C [9] was 148%. For the same molecule, the Median survival day [10] was 15.25, the Survivors [11] was 0 and the IC50 [12] was 90 nM. For the same molecule, the T/C [13] was 145%, the Survivors [14] was 0 and the Weight change [15] was -1.4 g. For the same molecule, the T/C [16] was “Toxic”, the Weight change [17] was 1.8 g and the Weight change [18] was 0.3 g. The Median survival day [19] was 11.7, the Median survival day [20] was 38.75 and the T/C [21] was 186%. It also gave a K aff [22] of 210000 M⁻¹, a Survivors [23] of 0 and a T/C [24] of 160%. It also gave a T/C [25] of 139%, a T/C [26] of 141% and a T/C [27] of 116%. The Survivors [28] was 0, the Weight change [29] was -0.8 g and the Median survival day [30] was 32. It also gave a Survivors [31] of 0, a T/C [32] of 139% and a Weight change [33] of -0.1 g. It also gave a Weight change [34] of 2.4 g, a T/C [35] of 150% and a T/C [36] of 142%. For the same molecule, the Median survival day [37] was 15.5, the Survivors [38] was 0 and the Survivors [39] was 0. The T/C [40] was 139%.
For Cc1c[nH]c(NCCNCCO)c2c3ccccc3nc1-2, the T/C [9] was 109%, the IC50 [12] was 1140 nM and the K aff [22] was 50000 M⁻¹. It also gave a T/C [41] of 100%.

— ChEMBL document CHEMBL1124035, “1-Amino-substituted 4-methyl-5H-pyrido[4,3-b]indoles (gamma-carbolines) as tricyclic analogues of ellipticines: a new class of antineoplastic agents” (1988)
